The values that follow come from article PMC8883746 (Journal of medicinal chemistry, 2021).

Broadly, the IC50 is the concentration needed to halve the response being measured. One may read the Kd as the constant that tells how readily two partners part at equilibrium.

Like-named read-outs stand apart in the source and are kept apart here. Where only a bound is given, the exact number is not on record here.

Data set [1] concerns RNA containing a single 2 × 2 CU/UC internal loop, r(5′-GACAGCCUGCUGUC-3′). The experiment in a line: NMR spectroscopy. In kind it is binding. As to conditions: for shifts of RNA H6 and H8 proton resonances in 1D NMR: RNA with one 2×2 CU/UC internal loop; for binding to the RNA by waterLOGSY spectra: positive phase signals in the presence of RNA, 20:1 compound:RNA. The procedure, abridged:
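1D spectra were run on 100 μM RNA in D2O with compound titrated at 0.5–2.0 molar ratios. WaterLOGSY used 300 μM compound alone or with 15 μM RNA in H2O/5% D2O, phased so non-binders give negative NOEs. All spectra at 25 °C.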

For data set [2], the system named is IR exon 11 splicing. In kind it is cell-based. The settings on record: DM2 patient-derived fibroblasts; for rescue of IR exon 11 splicing (percent rescue): 1 μM. An outline of the steps:
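DM2 patient-derived fibroblasts were treated at ~40% confluency in 6-well plates for 48 h. About 1 μg of total RNA was reverse transcribed. PCR ran 35 cycles (95/58/72 °C), and products were resolved on a 2% agarose gel, stained with ethidium bromide and quantified. Percent rescue = (untreated DM2 exclusion − treated exclusion)/(untreated DM2 exclusion − untreated WT exclusion) × 100.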

Data set [3] deals with r(CCUG)12–MBNL1 complex. The data set is described as follows: TR-FRET assay measuring disruption of a preformed r. Format: biochemical. The settings on record: read-out: IC50 for disrupting the r(CCUG)12–MBNL1 complex, in vitro. An outline of the steps:
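5′-Biotinylated r(CCUG)12 was folded at 60 °C for 5 min in 20 mM HEPES pH 7.5 with KCl and NaCl. It was then brought into assay buffer with 2 mM MgCl2, 2 mM CaCl2, 5 mM DTT, 0.1% BSA and 0.5% Tween-20. MBNL1-His6 was added (final 60 nM protein, 80 nM RNA) for 15 min, then varying compound concentrations for 15 min. Streptavidin-XL665 (40 nM) and anti-His6-Tb (0.44 ng/μL) were added for 30 min at room temperature. The F545/F665 ratio, with excitation at 345 nm, was fitted to a Hill equation.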

The subject of data set [4] is DM2 patient-derived fibroblasts. The data set is described as follows: Cell viability. Format: cell-based. The settings on record: 5 μM, 48 h. The procedure, abridged:
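Cells were treated in 96-well plates for 48 h. CellTiter-Glo reagent was added, plates sat 10 min at room temperature, and luminescence was read. n = 6 replicates in one independent experiment.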

Data set [5] has as its target base-paired RNA that does not contain internal loops. The data set is described as follows: Microscale thermophoresis. Format: binding. The settings on record: read-out: Kd for base pair control RNA; MST. The procedure, abridged:
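Cy5-labelled base-paired control RNA, GCG(CCUG)7(GCAG)5CGC, was used at 5 nM in 8 mM Na2HPO4 pH 7.0, 185 mM NaCl and 1 mM EDTA, folded at 60 °C for 5 min. It was mixed with 1:1 serial compound dilutions (0.05% Tween-20 final) and held 30 min at room temperature. MST settings: 80% power, 30 s laser-on. Kd came from a quadratic fit, averaged over two independent experiments.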
(In general: MST reads how a fluorescent partner responds to local heating, with and without ligand.)

For data set [6], the system named is r(CCUG)exp–MBNL1 nuclear foci. In kind it is cell-based. The settings on record: 5 μM, DM2 patient-derived fibroblasts; untreated 7 ± 1.
The test system of data set [7] is MAP4K4 exon 22a splicing. The experiment in a line: MAP4K4 exon 22a splicing. In kind it is cell-based. The settings on record: NOVA-dependent splicing event.
The test system of data set [8] is CNBP intron 1. The experiment in a line: CNBP intron 1 abundance by RT-qPCR in DM2 patient-derived fibroblasts. Format: cell-based. The settings on record: doses of 5 and 1 μM. The procedure, abridged:
(§1)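 DM2 patient-derived fibroblasts were grown in DMEM/high glucose with 20% FBS at 37 °C and 5% CO2. Cells in 6-well plates were treated in growth medium at 40% confluency for 48 h. About 1 μg of total RNA was reverse transcribed, then run in SYBR Green qPCR. Abundance was normalized to GAPDH across 2 independent experiments.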

Data set [9] relates to CNBP mature mRNA. The data set is described as follows: CNBP mature mRNA levels by RT-qPCR in DM2 patient-derived fibroblasts. In kind it is cell-based. An outline of the steps:
as §1
(In general: In qPCR the cycle at which signal appears reflects the starting amount.)

Data set [10] deals with CNBP intron 1. The data set is described as follows: CNBP intron 1 levels in wild-type fibroblasts. Format: cell-based. The procedure, abridged:
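Wild-type donor fibroblasts (GM07492) were grown in MEM with 10% FBS and Glutagro at 37 °C and 5% CO2. Cells were treated at 40% confluency for 48 h. About 1 μg of total RNA was reverse transcribed and run in SYBR Green qPCR. Relative abundance was normalized to GAPDH.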

The test system of data set [11] is IR exon 11 inclusion. The data set is described as follows: IR exon 11 inclusion in wild-type fibroblasts. In kind it is cell-based. The procedure, abridged: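 Wild-type donor fibroblasts (GM07492) were grown in MEM with 10% FBS and treated at ~40% confluency for 48 h. About 1 μg of total RNA was reverse transcribed. PCR ran 35 cycles (95 °C 30 s, 58 °C 30 s, 72 °C 1 min). Products were separated on a 2% agarose gel, stained with ethidium bromide, and percent exon 11 exclusion was quantified by densitometry.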

Regarding `COc1ccc(Nc2nc(NCCCO)c3ccccc3n2)cc1` [compound 3], in [1], the “shifts of RNA H6 and H8 proton resonances in 1D NMR” value (from here on “shifts”) is reported as “Significant shifts in resonances”; the “binding to the RNA by waterLOGSY spectra” value is listed as “bound to the RNA”.
The like results for `CN(C)c1ccc(Nc2nc(NCCCO)c3ccccc3n2)cc1` [compound 4] were, in that order, “Significant shifts in resonances” and “bound to the RNA”.
`CC(=O)Nc1ccc(Nc2nc(NCC3CCCO3)c3ccccc3n2)cc1` (centres unmarked) [compound 5]: in data set [1], the “shifts” value was “Significant shifts in resonances”; the “binding to the RNA by waterLOGSY spectra” value is “bound to the RNA”.
For the compound `OCCCNc1nc(Nc2ccc3c(c2)OCCO3)nc2ccccc12` [compound 7, 3-((2-((2,3-dihydrobenzo[b][1,4]dioxin-6-yl)amino)quinazolin-4-yl)amino)propan-1-ol], in [1], the “shifts” value is “Significant shifts in resonances”; the “binding to the RNA by waterLOGSY spectra” value is recorded as “bound to the RNA”. Also, the “rescue of IR exon 11 splicing (percent rescue)” value in data set [2] (48 h) was 12 ± 5%.
`Cc1ccc2nc(Nc3ccc4c(c3)OCCO4)nc(NCCCO)c2c1` [compound 58, 3-((2-((2,3-dihydrobenzo[b][1,4]dioxin-6-yl)amino)-6-methylquinazolin-4-yl)amino)propan-1-ol]: the IC50 in data set [3] turned out to be 12.7 ± 0.2 µM.
For the compound `Cc1ccc2nc(Nc3ccc4nc(C)sc4c3)nc(NCCCO)c2c1` [compound 63, 3-((6-methyl-2-((2-methylbenzo[d]thiazol-6-yl)amino)quinazolin-4-yl)amino)propan-1-ol], in data set [3], the IC50 stood at 2.2 ± 0.5 µM. The “toxicity in DM2 patient-derived fibroblasts” value (“toxicity” for short) in data set [4] is given as “no toxicity”. The “rescue of IR exon 11 splicing (percent rescue)” value in [2] (48 h) was 33 ± 5%. Further, the “rescue of IR exon 11 splicing” value in [2] (5 μM, 48 h) is reported as “significantly improved IR splicing”. In addition, in data set [5], the Kd was more than 20 µM. Besides, the “number of r(CCUG)exp–MBNL1 nuclear foci per cell” value in data set [6] turned out to be 5 ± 0.5. In [7], the “effect on MAP4K4 exon 22a splicing” value is “did not affect”. Also, in data set [8], the “abundance of CNBP intron 1” value is “significantly reduced”. Also, the “levels of CNBP mature mRNA” value in [9] is listed as “did not affect”. Besides, the “effects on CNBP intron 1 levels” value in [10] is “no effects were observed”. In data set [11], the “effect on IR exon 11 inclusion” value is given as “did not affect”.
`Cc1ccc2nc(Nc3ccc4nc(NC5CCN(Cc6ccccc6)CC5)sc4c3)nc(NCCCO)c2c1` [compound 71, 3-((2-((2-((1-benzylpiperidin-4-yl)amino)benzo[d]thiazol-6-yl)amino)-6-methylquinazolin-4-yl)amino)propan-1-ol]: the IC50 in [3] is less than 5 µM.
For `Cc1ccc2nc(Nc3ccc4nc(N5CCOCC5)sc4c3)nc(NCCCO)c2c1` [compound 72, 3-((6-methyl-2-((2-morpholinobenzo[d]thiazol-6-yl)amino)quinazolin-4-yl)amino)propan-1-ol], the IC50 in data set [3] was less than 5 µM.
On the same count and under the same terms, then `Cc1ccc2nc(Nc3ccc4nc(NCC(C)C)sc4c3)nc(NCCCO)c2c1` [compound 73, 3-((2-((2-(isobutylamino)benzo[d]thiazol-6-yl)amino)-6-methylquinazolin-4-yl)amino)propan-1-ol], with less than 5 µM; and `Cc1ccc2nc(Nc3ccc4nc(NCCN5CCOCC5)sc4c3)nc(NCCCO)c2c1` [compound 74, 3-((6-methyl-2-((2-((2-morpholinoethyl)amino)benzo[d]thiazol-6-yl)amino)quinazolin-4-yl)amino)propan-1-ol], with less than 5 µM.
For the compound `Cc1ccc2nc(Nc3ccc4nc(NCC(C)(C)O)sc4c3)nc(NCCCO)c2c1` [compound 78, 3-((2-((2-((2-hydroxy-2-methylpropyl)amino)benzo[d]thiazol-6-yl)amino)-6-methylquinazolin-4-yl)amino)propan-1-ol], in [3], the IC50 is less than 5 µM. For the same compound, in [4], the “toxicity” value was “no toxicity”. The “rescue of IR exon 11 splicing” value in [2] (5 μM, 48 h) is given as “significantly improved IR splicing”.
On to `Cc1ccc2nc(Nc3ccc4nc(NCCN(C)C)sc4c3)nc(NCCCO)c2c1` [compound 79, 3-((2-((2-((2-(dimethylamino)ethyl)amino)benzo[d]thiazol-6-yl)amino)-6-methylquinazolin-4-yl)amino)propan-1-ol], for which, in data set [3], the IC50 was less than 5 µM. Moreover, the “toxicity” value in data set [4] is “no toxicity”. In addition, in data set [2] (any concentration studied), the “rescue of IR exon 11 splicing” value was “did not significantly rescue splicing”.
Turning to `Cc1ccc2nc(Nc3ccc4nc(N5CCN(C)CC5)sc4c3)nc(NCCCO)c2c1` [compound 82, 3-((6-methyl-2-((2-(4-methylpiperazin-1-yl)benzo[d]thiazol-6-yl)amino)quinazolin-4-yl)amino)propan-1-ol], in data set [3], the IC50 is less than 5 µM.
